Consider 8 compounds from ChEMBL document CHEMBL1142433, “Synthesis and pharmacological characterization at glutamate receptors of the four enantiopure isomers of tricholomic acid” (J Med Chem, 2008).

For assay [1], the target named is Glutamate receptor 2 (Rattus norvegicus) (UniProt P19491). Description: Activity at rat cloned iGluR2 expressed in human HEK293 cells by calcium imaging assay relative to L-glutamate. The assay is classed as cell-based. More on the design: concentration or dose not given beside the values. Summed up:
(§1)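 Rat iGluR1–6 subtypes cloned and expressed in HEK cells: iGluR2, iGluR5 and iGluR6 as the Q forms; iGluR1–4 marked with subscript "i". Receptor activation was read by Fluo-4 calcium imaging.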

Assay [2] addresses Glutamate receptor 4 (Rattus norvegicus) (UniProt P19493). Description: Activity at rat cloned iGluR4 expressed in human HEK293 cells by calcium imaging assay relative to L-glutamate. Also noted: concentration or dose not given beside the values. The assay is classed as cell-based. In outline:
as §1

Assay [3] in a line: Displacement of [3H]AMPA from AMPA receptor in rat cortical membrane. In kind it is cell membranes. In outline:
(§2)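 Competition binding on rat cortical membranes prepared by the Ransom and Stec method, using [3H]AMPA (AMPA receptors) or [3H]KA (kainate receptors). IC50 in µM reported as mean [pIC50 ± SEM] of at least three individual experiments.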

For assay [4], the target named is Glutamate receptor 1 (Rattus norvegicus, UniProt P19490). Description: Activity at rat cloned iGluR1 expressed in human HEK293 cells by calcium imaging assay. In kind it is cell-based. Summed up: as §1
Assay [5] concerns the target Metabotropic glutamate receptor 2 (Rattus norvegicus, UniProt P31421). The assay is described as follows: Activity at rat cloned mGluR2 expressed in CHO cells assessed as effect on cAMP accumulation. The assay is classed as functional, cell-based. In outline:
(§3)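 Second-messenger functional assay on rat mGluR1a (group I), mGluR2 (group II) and mGluR4 (group III) expressed in CHO cells. EC50 in µM with pEC50, reported as mean [pEC50 ± SEM] of at least three independent experiments.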

Assay [6] has as its target Metabotropic glutamate receptor 4 (Rattus norvegicus, UniProt P31423). Description: Activity at rat cloned mGluR4 expressed in CHO cells assessed as effect on cAMP accumulation. The assay is classed as functional, cell-based. Summed up: as §3
Assay [7] concerns the target Glutamate receptor 3 (Rattus norvegicus) (UniProt P19492). The assay is described as follows: Activity at rat cloned iGluR3 expressed in human HEK293 cells by calcium imaging assay relative to L-glutamate. The assay is classed as cell-based. More on the design: concentration or dose not given beside the values. In outline:
as §1

In assay [8] the target is Metabotropic glutamate receptor 1 (Rattus norvegicus, UniProt P23385). Description: Activity at rat cloned mGluR1a expressed in CHO cells assessed as effect on cAMP accumulation. In kind it is functional, cell-based. Summed up:
as §3

Assay [9] has as its target Glutamate receptor ionotropic, kainate 1 (Rattus norvegicus) (UniProt P22756). Description: Activity at rat cloned iGluR5 expressed in human HEK293 cells by calcium imaging assay relative to L-glutamate. The assay is classed as cell-based. More on the design: concentration or dose not given beside the values. Summed up:
as §1

Assay [10] deals with Glutamate NMDA receptor. Description: Displacement of [3H]CGP-39653 from NMDA receptor in rat cortical membrane. The assay is classed as cell membranes. Summed up:
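NMDA receptor binding on rat cortical membranes prepared by the Ransom and Stec method, with [3H]CGP39653 as radioligand. Ki in µM reported as mean [pKi ± SEM] of at least three individual experiments.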

Assay [11] concerns the target Glutamate receptor 4 (Rattus norvegicus, UniProt P19493). The assay is described as follows: Activity at rat cloned iGluR4 expressed in human HEK293 cells by calcium imaging assay. The assay is classed as cell-based. In outline: as §1
Assay [12] has as its target Glutamate receptor ionotropic, kainate 1 (Rattus norvegicus, UniProt P22756). Description: Activity at rat cloned iGluR5 expressed in human HEK293 cells by calcium imaging assay. In kind it is cell-based.
Assay [13] addresses Glutamate receptor ionotropic, kainate 2 (Rattus norvegicus) (UniProt P42260). The assay is described as follows: Activity at rat cloned iGluR6 expressed in human HEK293 cells by calcium imaging assay relative to L-glutamate. The assay is classed as cell-based. More on the design: concentration or dose not given beside the values. In outline:
as §1

The target of assay [14] is Glutamate receptor 1 (Rattus norvegicus) (UniProt P19490). Description: Activity at rat cloned iGluR1 expressed in human HEK293 cells by calcium imaging assay relative to L-glutamate. In kind it is cell-based. More on the design: concentration or dose not given beside the values. Summed up: as §1
Assay [15] is described as follows: Displacement of [3H]KA from kainate receptor in rat cortical membrane. The assay is classed as cell membranes. In outline:
as §2

Assay [16] deals with Glutamate receptor ionotropic, kainate 2 (Rattus norvegicus, UniProt P42260). The assay is described as follows: Activity at rat cloned iGluR6 expressed in human HEK293 cells by calcium imaging assay. The assay is classed as cell-based. In outline: as §1
Assay [17] deals with Glutamate receptor 2 (Rattus norvegicus, UniProt P19491). The assay is described as follows: Activity at rat cloned iGluR2 expressed in human HEK293 cells by calcium imaging assay. The assay is classed as cell-based.
The target of assay [18] is Glutamate receptor 3 (Rattus norvegicus, UniProt P19492). The assay is described as follows: Activity at rat cloned iGluR3 expressed in human HEK293 cells by calcium imaging assay. In kind it is cell-based. Summed up: as §1
Sequence of Glutamate receptor 3 (P19492 whole entry): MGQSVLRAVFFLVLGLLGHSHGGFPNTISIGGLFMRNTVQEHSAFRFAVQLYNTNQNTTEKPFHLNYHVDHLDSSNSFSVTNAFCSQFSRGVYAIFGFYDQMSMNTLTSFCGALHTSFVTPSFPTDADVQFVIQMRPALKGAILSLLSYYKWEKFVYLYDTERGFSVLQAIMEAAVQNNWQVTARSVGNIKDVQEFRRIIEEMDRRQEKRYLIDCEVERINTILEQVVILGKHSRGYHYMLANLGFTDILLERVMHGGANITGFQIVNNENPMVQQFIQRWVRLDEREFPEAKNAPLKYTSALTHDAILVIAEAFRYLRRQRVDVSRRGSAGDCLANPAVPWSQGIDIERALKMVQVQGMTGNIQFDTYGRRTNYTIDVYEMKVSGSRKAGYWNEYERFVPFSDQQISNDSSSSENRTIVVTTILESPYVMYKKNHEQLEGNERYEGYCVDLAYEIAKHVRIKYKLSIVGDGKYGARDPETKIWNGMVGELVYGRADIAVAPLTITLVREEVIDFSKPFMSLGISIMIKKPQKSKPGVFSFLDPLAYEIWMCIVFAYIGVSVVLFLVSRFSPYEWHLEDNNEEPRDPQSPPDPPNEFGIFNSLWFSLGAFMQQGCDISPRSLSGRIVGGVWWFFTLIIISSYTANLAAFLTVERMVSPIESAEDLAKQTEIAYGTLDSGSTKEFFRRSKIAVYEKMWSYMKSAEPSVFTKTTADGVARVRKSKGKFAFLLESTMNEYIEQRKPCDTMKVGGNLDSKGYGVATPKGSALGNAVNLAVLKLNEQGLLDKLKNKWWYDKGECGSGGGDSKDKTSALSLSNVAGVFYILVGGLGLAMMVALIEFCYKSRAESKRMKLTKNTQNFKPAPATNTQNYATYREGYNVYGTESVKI

Sequence of Metabotropic glutamate receptor 1 (P23385 whole entry): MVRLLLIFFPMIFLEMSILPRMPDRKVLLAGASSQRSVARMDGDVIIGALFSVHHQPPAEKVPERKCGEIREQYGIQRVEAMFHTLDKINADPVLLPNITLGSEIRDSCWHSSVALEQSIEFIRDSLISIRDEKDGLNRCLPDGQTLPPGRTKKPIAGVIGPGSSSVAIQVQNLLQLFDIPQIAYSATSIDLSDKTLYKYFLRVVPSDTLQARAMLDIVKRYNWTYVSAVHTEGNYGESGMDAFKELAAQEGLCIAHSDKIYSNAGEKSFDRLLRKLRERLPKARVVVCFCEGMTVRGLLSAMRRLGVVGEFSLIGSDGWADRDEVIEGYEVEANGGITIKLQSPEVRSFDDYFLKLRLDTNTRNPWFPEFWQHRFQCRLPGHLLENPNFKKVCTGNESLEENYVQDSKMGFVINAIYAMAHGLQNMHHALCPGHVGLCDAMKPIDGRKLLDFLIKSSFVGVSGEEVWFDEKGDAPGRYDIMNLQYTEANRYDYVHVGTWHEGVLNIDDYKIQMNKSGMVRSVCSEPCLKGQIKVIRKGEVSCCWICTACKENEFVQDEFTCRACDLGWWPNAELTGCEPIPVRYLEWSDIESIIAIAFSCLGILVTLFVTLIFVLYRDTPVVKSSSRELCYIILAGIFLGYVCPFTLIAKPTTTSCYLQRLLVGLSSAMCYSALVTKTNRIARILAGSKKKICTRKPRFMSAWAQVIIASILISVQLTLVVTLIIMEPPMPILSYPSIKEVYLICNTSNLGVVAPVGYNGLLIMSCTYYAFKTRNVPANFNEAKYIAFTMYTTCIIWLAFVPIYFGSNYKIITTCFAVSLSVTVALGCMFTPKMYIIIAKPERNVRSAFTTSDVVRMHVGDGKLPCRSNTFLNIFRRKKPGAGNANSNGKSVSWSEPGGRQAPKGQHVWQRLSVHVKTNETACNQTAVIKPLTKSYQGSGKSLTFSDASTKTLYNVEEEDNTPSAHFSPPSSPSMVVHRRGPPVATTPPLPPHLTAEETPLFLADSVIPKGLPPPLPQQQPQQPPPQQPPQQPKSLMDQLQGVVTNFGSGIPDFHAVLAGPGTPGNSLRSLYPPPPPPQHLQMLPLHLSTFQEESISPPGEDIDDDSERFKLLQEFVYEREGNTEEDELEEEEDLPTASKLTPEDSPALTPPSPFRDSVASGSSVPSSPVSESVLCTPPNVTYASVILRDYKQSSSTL
Sequence of Glutamate receptor ionotropic, kainate 1 (P22756 whole entry): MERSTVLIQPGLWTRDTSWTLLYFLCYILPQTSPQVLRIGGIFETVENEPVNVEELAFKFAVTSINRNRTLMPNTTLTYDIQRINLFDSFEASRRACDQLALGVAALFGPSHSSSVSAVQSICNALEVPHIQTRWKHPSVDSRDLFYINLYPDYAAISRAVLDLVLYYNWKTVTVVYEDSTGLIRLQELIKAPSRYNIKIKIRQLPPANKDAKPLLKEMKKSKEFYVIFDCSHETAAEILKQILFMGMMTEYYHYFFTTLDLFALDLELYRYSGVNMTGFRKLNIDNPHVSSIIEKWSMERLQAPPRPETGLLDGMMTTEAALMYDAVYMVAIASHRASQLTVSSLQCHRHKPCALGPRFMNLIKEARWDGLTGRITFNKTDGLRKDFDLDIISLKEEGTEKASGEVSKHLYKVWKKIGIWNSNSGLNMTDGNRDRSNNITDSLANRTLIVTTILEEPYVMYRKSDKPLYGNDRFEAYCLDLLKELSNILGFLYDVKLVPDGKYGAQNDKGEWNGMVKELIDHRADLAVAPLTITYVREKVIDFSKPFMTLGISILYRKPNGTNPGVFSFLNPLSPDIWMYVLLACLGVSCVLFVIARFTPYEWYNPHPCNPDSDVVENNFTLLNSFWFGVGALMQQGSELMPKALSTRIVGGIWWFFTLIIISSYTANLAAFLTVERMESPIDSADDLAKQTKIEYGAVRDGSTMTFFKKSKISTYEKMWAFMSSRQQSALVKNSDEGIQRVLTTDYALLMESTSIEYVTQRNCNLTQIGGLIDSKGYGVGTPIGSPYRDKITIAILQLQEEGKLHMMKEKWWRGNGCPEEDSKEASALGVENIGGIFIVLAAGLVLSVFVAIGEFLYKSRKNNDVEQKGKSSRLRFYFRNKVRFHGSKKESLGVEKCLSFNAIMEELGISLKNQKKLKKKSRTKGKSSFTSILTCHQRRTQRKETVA
Sequence of Glutamate receptor ionotropic, kainate 1 (Rattus norvegicus) (P22756 whole entry): as above
Sequence of Glutamate receptor 2 (Rattus norvegicus) (P19491 whole entry): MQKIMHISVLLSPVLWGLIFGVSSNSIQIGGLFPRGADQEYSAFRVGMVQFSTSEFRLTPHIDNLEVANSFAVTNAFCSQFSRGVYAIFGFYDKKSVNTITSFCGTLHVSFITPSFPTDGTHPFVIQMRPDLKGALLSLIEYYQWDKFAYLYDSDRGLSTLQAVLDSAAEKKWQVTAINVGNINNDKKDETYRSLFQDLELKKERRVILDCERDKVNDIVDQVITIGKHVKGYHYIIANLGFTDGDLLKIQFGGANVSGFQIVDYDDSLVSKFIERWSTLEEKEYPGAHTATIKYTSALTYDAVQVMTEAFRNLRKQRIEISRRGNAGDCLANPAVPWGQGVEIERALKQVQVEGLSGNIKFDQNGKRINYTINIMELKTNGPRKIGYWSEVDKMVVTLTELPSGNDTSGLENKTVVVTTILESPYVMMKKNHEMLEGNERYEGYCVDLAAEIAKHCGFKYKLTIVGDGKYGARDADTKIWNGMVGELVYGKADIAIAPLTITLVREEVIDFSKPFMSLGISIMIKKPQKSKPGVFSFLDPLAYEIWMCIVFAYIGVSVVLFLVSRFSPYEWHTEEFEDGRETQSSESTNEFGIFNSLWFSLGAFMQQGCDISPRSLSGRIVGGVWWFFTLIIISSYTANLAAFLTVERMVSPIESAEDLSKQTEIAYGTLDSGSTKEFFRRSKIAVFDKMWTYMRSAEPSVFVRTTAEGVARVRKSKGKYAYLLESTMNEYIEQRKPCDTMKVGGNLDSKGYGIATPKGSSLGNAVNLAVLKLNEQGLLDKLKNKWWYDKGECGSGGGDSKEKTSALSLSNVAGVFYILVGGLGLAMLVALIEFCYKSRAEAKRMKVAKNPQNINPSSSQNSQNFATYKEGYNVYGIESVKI
Sequence of Glutamate receptor 2 (P19491 whole entry): as above
Sequence of Glutamate receptor 3 (Rattus norvegicus) (P19492 whole entry): as the sequence (P19492 whole entry) above
Sequence of Glutamate receptor 4 (P19493 whole entry): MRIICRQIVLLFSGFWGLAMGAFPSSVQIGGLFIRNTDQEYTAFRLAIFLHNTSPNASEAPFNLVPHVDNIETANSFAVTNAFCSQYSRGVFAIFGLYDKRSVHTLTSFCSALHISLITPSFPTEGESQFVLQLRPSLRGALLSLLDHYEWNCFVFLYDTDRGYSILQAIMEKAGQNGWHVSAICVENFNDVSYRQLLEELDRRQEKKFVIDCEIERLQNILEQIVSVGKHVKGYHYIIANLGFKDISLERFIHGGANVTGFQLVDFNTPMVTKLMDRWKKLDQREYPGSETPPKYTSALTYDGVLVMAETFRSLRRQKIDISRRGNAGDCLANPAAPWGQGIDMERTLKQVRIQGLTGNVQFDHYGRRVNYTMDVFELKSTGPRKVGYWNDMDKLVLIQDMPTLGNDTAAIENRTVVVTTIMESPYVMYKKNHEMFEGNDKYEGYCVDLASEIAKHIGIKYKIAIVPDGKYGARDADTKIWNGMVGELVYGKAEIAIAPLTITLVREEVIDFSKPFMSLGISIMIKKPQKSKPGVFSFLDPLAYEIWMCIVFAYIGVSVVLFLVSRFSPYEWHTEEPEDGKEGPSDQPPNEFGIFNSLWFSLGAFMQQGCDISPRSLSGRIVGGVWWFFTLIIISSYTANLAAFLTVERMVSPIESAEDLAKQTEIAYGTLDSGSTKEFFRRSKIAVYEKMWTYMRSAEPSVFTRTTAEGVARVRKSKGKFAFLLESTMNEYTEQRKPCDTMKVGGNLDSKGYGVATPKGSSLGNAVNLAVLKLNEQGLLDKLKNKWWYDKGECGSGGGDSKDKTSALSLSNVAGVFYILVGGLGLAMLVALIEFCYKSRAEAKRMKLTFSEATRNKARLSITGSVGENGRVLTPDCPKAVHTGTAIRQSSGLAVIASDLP
Sequence of Glutamate receptor 4 (Rattus norvegicus) (P19493 whole entry): as above

`N[C@H](C(=O)O)[C@@H]1CC(O)=NO1`: the Activity in assay [1] amounted to 74%; in [2], 91%; in assay [7] it was 88%; in assay [9] it was 91%; in assay [13], 91%; in [14] it was 90%. Also, the IC50 in [3] turned out to be 0.95 µM; in [15], 0.29 µM. In addition, the entries for the “Log IC50” value in [3] and in assay [15] were -6.02 and -6.55, respectively. In addition, the EC50 was 120 µM in assay [4]; more than 1000 µM in assay [5]; more than 1000 µM in assay [6]; 610 µM in assay [8] (read-out: EC50); 30 µM in assay [11]; 280 µM in assay [12]. Further, the EC50 was 82 µM in assay [16], 480 µM in [17], 170 µM in assay [18] (read-out: EC50) and 155 µM in assay [18] (read-out: Log EC50 (converted)). The compound also had a Ki in [10] of 41 µM.
With `N[C@@H](C(=O)O)[C@@H]1CC(O)=NO1`, the Activity was 14% in [1]; 7% in [2]; 10% in assay [7]; 8% in assay [9]; 15% in assay [13]; 13% in [14]. The IC50 in assay [3] was 12 µM; in [15], 11 µM. In addition, the “Log IC50” value is on record as -4.92 in assay [3] and -4.95 in assay [15]. The EC50 in assay [4], in assay [5], in assay [6], in assay [8] (read-out: EC50), in assay [11] and in [12] was more than 1000 µM each time. In addition, the EC50 in [16], in [17] and in assay [18] (read-out: EC50) was more than 1000 µM each time. Moreover, affinity in assay [10] was put at a Ki of 75 µM.
In the case of `N[C@H](C(=O)O)c1cc(O)no1` [IBOTENIC ACID], the Activity in [1] stood at 2%; in assay [2], 32%; in assay [7], 1%; in assay [9] it was 8%; in [13], 96%; in assay [14], 6%. The results for the IC50 in [3] and in assay [15] were more than 100 µM and 22 µM, respectively. Besides, the “Log IC50” value in assay [15] is reported as -4.66.
`NC(C(=O)O)C1CC(O)=NO1` (racemic; form 1) [TRICHOLOMIC ACID]: the IC50 in assay [3] came to 1.1 µM; in assay [10], 1.5 µM; in [15] it was 0.76 µM. Moreover, the “Log IC50” value in [3] is reported as -5.86; in [15], -6.14. The EC50 is more than 1000 µM in assay [5], more than 1000 µM in assay [6] and 790 µM in [8] (read-out: EC50).
Consider `N[C@@H](C(=O)O)[C@H]1CC(O)=NO1`, for which the Activity in assay [1] is 13%; in [2], 9%; in assay [7], 10%; in assay [9] it was 10%; in assay [13] it was 11%; in [14] it was 15%. For the same compound, the IC50 in assay [3] and in assay [15] was more than 100 µM each time. Besides, the EC50 in assay [4], in assay [5], in assay [6], in assay [8] (read-out: EC50), in assay [11] and in assay [12] was more than 1000 µM throughout. For the same compound, the EC50 in assay [16], in [17] and in assay [18] (read-out: EC50) was more than 1000 µM each time. The compound also gave a Ki in [10] of 0.67 µM. The “Log Ki” value in assay [10] is -6.19.
Consider `NC(C(=O)O)C1CC(O)=NO1` (racemic; form 2) [TRICHOLOMIC ACID], for which the IC50 in assay [3] was 19 µM; in assay [10], 73 µM; in assay [15], 6 µM. Further, the “Log IC50” value in [3] is -4.73; in assay [15] it was -5.22. In addition, the figures for the EC50 in assay [5], in assay [8] (read-out: EC50) and in assay [8] (read-out: Log EC50 (converted)) were 100 µM, 110 µM and 79.4 µM, respectively.
In the case of `N[C@H](C(=O)O)[C@H]1CC(O)=NO1`, the Activity in assay [1] was found to be 20%; in assay [2], 90%; in [7] it was 23%; in assay [9], 12%; in assay [13], 11%; in assay [14], 35%. For the same compound, the IC50 in assay [3] is more than 100 µM; in [15] it was 36 µM. Besides, the EC50 was more than 1000 µM in [4]; 84 µM in assay [5]; more than 1000 µM in assay [6]; 82 µM in [8] (read-out: EC50); more than 1000 µM in assay [11]; more than 1000 µM in assay [12]. The EC50 in [16], in assay [17] and in assay [18] (read-out: EC50) was more than 1000 µM each time. In [10], this compound had a Ki of 95 µM. The “Log Ki” value in assay [10] is on record as -4.03. Further, the “Log IC50” value in assay [15] is recorded as -4.45.
Turning to `N[C@H](C(=O)O)c1cc(=O)[nH]o1` [IBOTENIC ACID], the EC50 in assay [4] is more than 1000 µM; in assay [6], more than 1000 µM; in assay [8] (read-out: EC50), 43 µM; in assay [11], more than 1000 µM; in assay [12], more than 1000 µM; in [16] it was more than 1000 µM. Moreover, the EC50 in [17] and in assay [18] (read-out: EC50) was more than 1000 µM throughout.
